According to ChEMBL document CHEMBL1137074, “Novel N-arylpyrazolo[3,2-c]-based ligands for the glucocorticoid receptor: receptor binding and in vivo activity” (J Med Chem, 2004):

What was measured:
[1] = molecular target: T1, Estrogen receptor (Homo sapiens, UniProt P03372); assay: Binding affinity for human Estrogen receptor alpha
T1 sequence (P03372 whole entry): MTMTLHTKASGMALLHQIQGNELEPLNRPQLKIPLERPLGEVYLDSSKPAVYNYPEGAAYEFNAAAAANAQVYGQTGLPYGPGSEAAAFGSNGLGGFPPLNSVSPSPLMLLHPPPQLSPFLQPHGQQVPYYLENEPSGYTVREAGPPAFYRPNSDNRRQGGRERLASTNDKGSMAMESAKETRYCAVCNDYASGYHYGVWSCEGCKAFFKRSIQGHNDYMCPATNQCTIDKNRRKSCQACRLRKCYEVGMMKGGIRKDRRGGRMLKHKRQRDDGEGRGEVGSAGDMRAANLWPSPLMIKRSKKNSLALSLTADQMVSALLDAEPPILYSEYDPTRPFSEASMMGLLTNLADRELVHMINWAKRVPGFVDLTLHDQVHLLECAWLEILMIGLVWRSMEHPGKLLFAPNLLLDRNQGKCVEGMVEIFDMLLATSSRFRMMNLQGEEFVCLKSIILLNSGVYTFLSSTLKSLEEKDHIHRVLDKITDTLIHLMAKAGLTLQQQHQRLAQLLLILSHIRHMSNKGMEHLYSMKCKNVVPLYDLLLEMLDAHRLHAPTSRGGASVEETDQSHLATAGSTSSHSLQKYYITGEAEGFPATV

[2] = molecular target: T2, Androgen receptor (Homo sapiens, UniProt P10275); assay: Binding affinity for human androgen receptor
T2 sequence (P10275 whole entry): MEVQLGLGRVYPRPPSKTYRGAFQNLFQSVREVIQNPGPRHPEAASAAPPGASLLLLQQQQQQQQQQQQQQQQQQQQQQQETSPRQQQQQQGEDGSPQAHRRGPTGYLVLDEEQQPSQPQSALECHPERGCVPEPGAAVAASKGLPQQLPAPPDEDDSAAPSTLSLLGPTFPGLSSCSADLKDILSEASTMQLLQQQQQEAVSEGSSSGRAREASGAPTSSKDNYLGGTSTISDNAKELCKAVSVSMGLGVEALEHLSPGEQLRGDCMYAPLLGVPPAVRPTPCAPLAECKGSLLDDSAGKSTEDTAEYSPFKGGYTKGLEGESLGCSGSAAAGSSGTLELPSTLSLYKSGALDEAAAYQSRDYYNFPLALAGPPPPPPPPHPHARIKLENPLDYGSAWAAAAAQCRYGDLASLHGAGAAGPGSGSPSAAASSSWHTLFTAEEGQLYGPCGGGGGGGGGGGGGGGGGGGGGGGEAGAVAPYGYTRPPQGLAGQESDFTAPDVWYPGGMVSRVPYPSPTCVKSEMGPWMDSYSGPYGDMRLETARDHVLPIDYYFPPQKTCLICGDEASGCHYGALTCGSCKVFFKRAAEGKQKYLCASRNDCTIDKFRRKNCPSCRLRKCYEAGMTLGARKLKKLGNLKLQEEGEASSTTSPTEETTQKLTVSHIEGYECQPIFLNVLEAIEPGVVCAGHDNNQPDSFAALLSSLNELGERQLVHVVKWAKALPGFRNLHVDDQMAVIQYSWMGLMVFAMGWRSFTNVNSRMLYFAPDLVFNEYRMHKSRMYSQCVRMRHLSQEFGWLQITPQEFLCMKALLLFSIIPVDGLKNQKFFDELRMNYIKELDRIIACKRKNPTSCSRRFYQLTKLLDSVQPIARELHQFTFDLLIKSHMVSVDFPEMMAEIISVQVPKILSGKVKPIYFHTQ

[3] = molecular target: T3, Glucocorticoid receptor (Homo sapiens, UniProt P04150); assay: Compound was tested for inhibitory activity towards human glucocorticoid receptor
T3 sequence (P04150 whole entry): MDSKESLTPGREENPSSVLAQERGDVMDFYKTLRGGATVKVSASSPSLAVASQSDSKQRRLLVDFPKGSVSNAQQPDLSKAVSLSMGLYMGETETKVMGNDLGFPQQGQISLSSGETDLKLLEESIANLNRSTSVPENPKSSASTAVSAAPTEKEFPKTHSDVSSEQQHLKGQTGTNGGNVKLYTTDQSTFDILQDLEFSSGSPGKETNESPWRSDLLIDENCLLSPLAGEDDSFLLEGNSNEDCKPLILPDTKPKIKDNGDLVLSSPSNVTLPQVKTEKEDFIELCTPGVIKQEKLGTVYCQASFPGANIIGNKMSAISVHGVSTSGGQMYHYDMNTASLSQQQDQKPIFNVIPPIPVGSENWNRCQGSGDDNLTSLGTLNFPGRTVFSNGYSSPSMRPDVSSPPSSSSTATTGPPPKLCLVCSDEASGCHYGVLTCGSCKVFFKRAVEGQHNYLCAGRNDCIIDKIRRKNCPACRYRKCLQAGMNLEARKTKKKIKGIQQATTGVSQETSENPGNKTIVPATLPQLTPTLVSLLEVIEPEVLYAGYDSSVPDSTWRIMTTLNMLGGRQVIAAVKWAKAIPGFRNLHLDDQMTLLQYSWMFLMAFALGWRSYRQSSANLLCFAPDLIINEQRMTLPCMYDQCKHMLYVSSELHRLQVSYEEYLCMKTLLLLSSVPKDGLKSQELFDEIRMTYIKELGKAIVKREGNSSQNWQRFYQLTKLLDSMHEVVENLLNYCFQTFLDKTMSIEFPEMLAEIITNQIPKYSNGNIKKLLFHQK

[4] = molecular target: T3, Glucocorticoid receptor; assay: Glucocorticoid induced transactivation of human tyrosine amino transferase in HepG2 cells; type: functional, cell-based
[5] = molecular target: T3, Glucocorticoid receptor; assay: Ability to induce human glutamine synthetase in skeletal muscle cells; type: cell-based
[6] = tested on: Mus musculus; assay: Ability to induce mouse macrophage IL-6 assay in peritoneal exudate cells harvested by […] from C57BI/6 mice.; type: functional, cell-based
In short: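 Thioglycolate-elicited peritoneal exudate cells from C57Bl/6 mice, harvested day 3 in PBS/heparin, washed and resuspended at 5.6×10^5 cells/mL in RPMI 1640 with 10% heat-inactivated FCS. Compound (typically 3 μM final) preincubated 1 h at 37 °C, 5% CO2, then LPS or TNF added, 24 h. Supernatant IL-6 read; duplicate wells, three experiments.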

[7] = molecular target: T3, Glucocorticoid receptor; assay: Ability to induce human IL-6 assay in A549 lung carcinoma cell line.; type: functional, cell-based
[8] = molecular target: Mineralocorticoid receptor (Rattus norvegicus) (UniProt P22199); assay: Binding affinity for rat mineralocorticoid receptor
Mineralocorticoid receptor (Rattus norvegicus), sequence (P22199 whole entry, looked up): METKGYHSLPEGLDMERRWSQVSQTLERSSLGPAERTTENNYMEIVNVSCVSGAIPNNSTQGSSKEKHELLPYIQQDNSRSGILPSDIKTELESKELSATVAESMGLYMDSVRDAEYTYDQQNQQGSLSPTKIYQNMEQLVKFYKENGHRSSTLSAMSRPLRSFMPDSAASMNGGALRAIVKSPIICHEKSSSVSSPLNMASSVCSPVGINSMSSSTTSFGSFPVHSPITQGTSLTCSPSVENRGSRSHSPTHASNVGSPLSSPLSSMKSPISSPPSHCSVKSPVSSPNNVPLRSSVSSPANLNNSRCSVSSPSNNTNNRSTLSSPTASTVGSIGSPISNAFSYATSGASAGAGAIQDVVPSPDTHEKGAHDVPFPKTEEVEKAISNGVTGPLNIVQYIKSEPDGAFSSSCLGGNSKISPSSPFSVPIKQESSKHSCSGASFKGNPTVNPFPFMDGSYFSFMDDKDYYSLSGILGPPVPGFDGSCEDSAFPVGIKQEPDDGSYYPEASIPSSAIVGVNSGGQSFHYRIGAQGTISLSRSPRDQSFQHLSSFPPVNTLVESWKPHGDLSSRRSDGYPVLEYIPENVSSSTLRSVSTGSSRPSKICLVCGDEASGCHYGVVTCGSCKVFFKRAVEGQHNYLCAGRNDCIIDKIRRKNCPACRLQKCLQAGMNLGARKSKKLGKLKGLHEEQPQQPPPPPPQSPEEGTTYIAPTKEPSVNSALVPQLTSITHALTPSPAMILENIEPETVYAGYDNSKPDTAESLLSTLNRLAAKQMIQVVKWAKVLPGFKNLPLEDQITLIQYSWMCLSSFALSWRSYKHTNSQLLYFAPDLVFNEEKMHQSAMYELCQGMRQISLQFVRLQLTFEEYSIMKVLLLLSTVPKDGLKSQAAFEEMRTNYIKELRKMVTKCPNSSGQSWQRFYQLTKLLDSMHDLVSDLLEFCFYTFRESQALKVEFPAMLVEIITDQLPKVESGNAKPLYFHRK

[9] = molecular target: T3, Glucocorticoid receptor; assay: Binding affinity for human glucocorticoid receptor
[10] = molecular target: T4, Progesterone receptor (Homo sapiens, UniProt P06401); assay: Binding affinity towards human progesterone receptor
T4 sequence (P06401 whole entry): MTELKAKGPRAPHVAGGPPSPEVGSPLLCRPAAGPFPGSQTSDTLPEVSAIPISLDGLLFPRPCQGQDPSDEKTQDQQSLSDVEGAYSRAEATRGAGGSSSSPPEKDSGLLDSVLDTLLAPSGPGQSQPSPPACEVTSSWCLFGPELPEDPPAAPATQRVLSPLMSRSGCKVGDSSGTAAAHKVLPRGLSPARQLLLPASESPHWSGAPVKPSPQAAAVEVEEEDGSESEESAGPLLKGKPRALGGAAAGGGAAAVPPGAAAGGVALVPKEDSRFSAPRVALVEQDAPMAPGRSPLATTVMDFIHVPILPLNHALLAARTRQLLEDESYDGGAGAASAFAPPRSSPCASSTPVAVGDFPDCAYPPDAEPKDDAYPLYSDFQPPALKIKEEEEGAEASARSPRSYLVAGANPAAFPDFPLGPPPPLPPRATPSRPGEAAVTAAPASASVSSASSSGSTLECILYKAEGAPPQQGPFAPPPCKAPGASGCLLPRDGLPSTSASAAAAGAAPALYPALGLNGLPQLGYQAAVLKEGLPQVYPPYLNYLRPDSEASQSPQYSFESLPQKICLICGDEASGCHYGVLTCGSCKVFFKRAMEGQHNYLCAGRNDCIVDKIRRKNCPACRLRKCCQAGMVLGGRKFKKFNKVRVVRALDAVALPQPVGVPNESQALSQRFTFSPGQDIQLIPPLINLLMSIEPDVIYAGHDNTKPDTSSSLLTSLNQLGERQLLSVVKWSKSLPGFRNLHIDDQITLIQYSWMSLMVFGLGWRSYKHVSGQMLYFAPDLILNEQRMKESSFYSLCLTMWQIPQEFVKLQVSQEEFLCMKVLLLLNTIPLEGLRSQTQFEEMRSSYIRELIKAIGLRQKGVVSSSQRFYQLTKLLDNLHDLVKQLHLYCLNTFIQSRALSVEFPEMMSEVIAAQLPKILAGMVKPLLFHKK
In short: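 Receptor homogenates from frozen cell pellets in ice-cold KPO4 buffer (10 mM KPO4, 20 mM molybdate, 1 mM EDTA, 5 mM DTT, protease inhibitors), spun 35 000g 1 h at 4 °C. MR: recombinant baculovirus-expressed rat receptor, 2 nM [3H]aldosterone; PR: T-47D cell protein, 5 nM [3H]progesterone.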

| SMILES | IC50 [1] [nM] | IC50 [2] [nM] | IC50 [3] [nM] | EC50 [4] [nM] | EC50 [5] [nM] | EC50 [6] [nM] | EC50 [7] [nM] | IC50 [8] [nM] | IC50 [9] [nM] | IC50 [10] [nM] |
| --- | --- | --- | --- | --- | --- | --- | --- | --- | --- | --- |
| C[C@]12Cc3cnn(-c4ccc(F)cc4)c3C=C1CCC[C@@H]2[C@](C)(O)c1ccc(F)cc1 | > 1000 | > 5000 | 2.5 | 57.2 | 130 | 1.4 | 2.2 | > 5000 | 2.5 | > 1000 |
| C=CCC[C@H](O)[C@H]1CCCC2=Cc3c(cnn3-c3ccc(F)cc3)C[C@@]21C | > 1000 | > 5000 | 1.1 | 256 | – | 5.7 | 4.4 | > 5000 | 4.2 | > 1000 |
